Source: ChEMBL document CHEMBL1138186, “Dynamic pharmacophore model optimization: identification of novel HIV-1 integrase inhibitors” (J Med Chem, 2006)

Target: T1, Human immunodeficiency virus type 1 integrase (Human immunodeficiency virus 1, UniProt Q7ZJM1)
Assay: Inhibition of strand transfer activity of HIV1 integrase
Summary of the method: (§1)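 Then 20 nM 5′-32P-labeled 21-mer oligonucleotide added for 1 h. Quenched with formamide loading dye. % inhibition from 19-mer (3′-processing) or strand transfer product fractions versus DNA-alone and DNA+IN controls. IC50 from log concentration versus % inhibition plot.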

T1 sequence (Q7ZJM1 whole entry): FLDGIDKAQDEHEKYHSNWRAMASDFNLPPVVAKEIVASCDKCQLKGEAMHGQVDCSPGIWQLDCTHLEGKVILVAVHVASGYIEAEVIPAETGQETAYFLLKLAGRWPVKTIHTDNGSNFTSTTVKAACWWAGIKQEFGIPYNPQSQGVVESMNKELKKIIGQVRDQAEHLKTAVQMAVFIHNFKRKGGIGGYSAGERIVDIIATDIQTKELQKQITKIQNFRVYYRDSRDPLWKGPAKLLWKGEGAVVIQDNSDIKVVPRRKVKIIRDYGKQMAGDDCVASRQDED

Row | SMILES | IC50
1 | COc1cccc2cc(-c3csc(Nc4cccc(O)c4)n3)c(=O)oc12 | > 100 µM
2 | COc1cc(C(c2c[nH]c3ccccc23)c2c[nH]c3ccccc23)ccc1OCC(=O)O | > 100 µM
3 | CCN(CC)CCN1C(=O)C(O)=C(C(=O)c2ccccc2)C1c1ccc(OC)cc1OC (centres undefined) | > 1000 µM
4 | COc1ccc(C2C(C(=O)c3ccco3)=C(O)C(=O)N2CCN2CCOCC2)c(OC)c1 (centres undefined) | 395 µM
5 | COc1ccc(C2C(C(=O)c3ccc(F)cc3)=C(O)C(=O)N2CCN(C)C)cc1OC (centres undefined) | > 1000 µM
6 | CCOC(=O)C1=C(O)/C(=C\c2ccc(CNC(=O)C(=O)Nc3ccccc3)o2)N=C1C | 40 µM
7 | COC(=O)c1c(NC(=O)CC2Nc3ccccc3NC2=O)sc2c1CCCC2 (centres undefined) | > 100 µM
8 | O=C(C1=C(O)C(=O)N(CCCN2CCOCC2)C1c1ccccc1F)c1ccc(F)cc1 (centres undefined) | > 1000 µM
9 | O=C(O)CCC(=O)Nc1ccc(Cl)c(NC(=O)Cc2ccccc2)c1 | > 100 µM
10 | Cc1ccc(C(=O)C2=C(O)C(=O)N(CCN(C)C)C2c2ccccc2F)cc1 (centres undefined) | > 1000 µM
11 | COCCCNS(=O)(=O)c1ccc(Oc2cc(O)c3c(c2O)C(=O)c2ccccc2C3=O)cc1 | 23 µM
12 | Oc1ccc(C(c2c[nH]c3ccccc23)c2c[nH]c3ccccc23)cc1O | 10 µM
13 | CCOC(=O)c1c(NC(=O)c2cc3ccccc3oc2=O)sc(C(N)=O)c1C | 56 µM
14 | COc1ccc(C2C(C(=O)c3ccccc3)=C(O)C(=O)N2CCCO)cc1OC (centres undefined) | > 100 µM
15 | O=C(O)CCC(=O)Nc1ccc(S(=O)(=O)Nc2ccc(F)cc2)cc1 | > 100 µM
16 | NCCCNc1ccc2c3c(nn2CCNCCO)-c2c(O)ccc(O)c2C(=O)c13 [PIROXANTRONE] | 9 µM
17 | CCOC(=O)c1c(NC(=O)CC2Sc3ccc(C(F)(F)F)cc3NC2=O)sc2c1CCCC2 (centres undefined) | > 100 µM
18 | O=C(NCCCO)c1ccc(CSc2nc(O)c3c4c(sc3n2)CCC4)cc1 | > 100 µM
19 | O=c1oc2c(CN(CCO)CCO)c(O)ccc2cc1-c1nc2ccccc2s1 | 350 µM
20 | NCCCCCCNC(=O)c1c(O)oc2ccccc2c1=O | > 100 µM
21 | COc1ccc(C(=O)C2=C(O)C(=O)N(CCN3CCNCC3)C2c2ccccc2F)cc1 (centres undefined) | 630 µM
22 | CN(C)CCCN1C(=O)C(O)=C(C(=O)c2cccs2)C1c1cccs1 (centres undefined) | > 100 µM

Target: T1, Human immunodeficiency virus type 1 integrase
Assay: Inhibition of 3'-processing activity of HIV1 integrase
Summary of the method: as §1

Row | SMILES | IC50
23 | COc1cccc2cc(-c3csc(Nc4cccc(O)c4)n3)c(=O)oc12 | > 100 µM
24 | COc1cc(C(c2c[nH]c3ccccc23)c2c[nH]c3ccccc23)ccc1OCC(=O)O | > 100 µM
25 | CCN(CC)CCN1C(=O)C(O)=C(C(=O)c2ccccc2)C1c1ccc(OC)cc1OC (centres undefined) | > 1000 µM
26 | COc1ccc(C2C(C(=O)c3ccco3)=C(O)C(=O)N2CCN2CCOCC2)c(OC)c1 (centres undefined) | > 1000 µM
27 | COc1ccc(C2C(C(=O)c3ccc(F)cc3)=C(O)C(=O)N2CCN(C)C)cc1OC (centres undefined) | > 1000 µM
28 | CCOC(=O)C1=C(O)/C(=C\c2ccc(CNC(=O)C(=O)Nc3ccccc3)o2)N=C1C | > 100 µM
29 | COC(=O)c1c(NC(=O)CC2Nc3ccccc3NC2=O)sc2c1CCCC2 (centres undefined) | > 100 µM
30 | O=C(C1=C(O)C(=O)N(CCCN2CCOCC2)C1c1ccccc1F)c1ccc(F)cc1 (centres undefined) | > 1000 µM
31 | O=C(O)CCC(=O)Nc1ccc(Cl)c(NC(=O)Cc2ccccc2)c1 | > 100 µM
32 | Cc1ccc(C(=O)C2=C(O)C(=O)N(CCN(C)C)C2c2ccccc2F)cc1 (centres undefined) | > 1000 µM
33 | COCCCNS(=O)(=O)c1ccc(Oc2cc(O)c3c(c2O)C(=O)c2ccccc2C3=O)cc1 | 100 µM
34 | Oc1ccc(C(c2c[nH]c3ccccc23)c2c[nH]c3ccccc23)cc1O | 53 µM
35 | CCOC(=O)c1c(NC(=O)c2cc3ccccc3oc2=O)sc(C(N)=O)c1C | 90 µM
36 | COc1ccc(C2C(C(=O)c3ccccc3)=C(O)C(=O)N2CCCO)cc1OC (centres undefined) | > 100 µM
37 | O=C(O)CCC(=O)Nc1ccc(S(=O)(=O)Nc2ccc(F)cc2)cc1 | > 100 µM
38 | NCCCNc1ccc2c3c(nn2CCNCCO)-c2c(O)ccc(O)c2C(=O)c13 [PIROXANTRONE] | 18 µM
39 | CCOC(=O)c1c(NC(=O)CC2Sc3ccc(C(F)(F)F)cc3NC2=O)sc2c1CCCC2 (centres undefined) | > 100 µM
40 | O=C(NCCCO)c1ccc(CSc2nc(O)c3c4c(sc3n2)CCC4)cc1 | > 100 µM
41 | O=c1oc2c(CN(CCO)CCO)c(O)ccc2cc1-c1nc2ccccc2s1 | 850 µM
42 | NCCCCCCNC(=O)c1c(O)oc2ccccc2c1=O | > 100 µM
43 | COc1ccc(C(=O)C2=C(O)C(=O)N(CCN3CCNCC3)C2c2ccccc2F)cc1 (centres undefined) | > 1000 µM
44 | CN(C)CCCN1C(=O)C(O)=C(C(=O)c2cccs2)C1c1cccs1 (centres undefined) | > 100 µM
